Results published in ChEMBL document CHEMBL1144660, “Docking and hydropathic scoring of polysubstituted pyrrole compounds with antitubulin activity” (Bioorg Med Chem, 2008).

Columns and labels:
MDA-MB-435 = assay: Antiproliferative activity against human MDA-MB-435 cells after 48 hrs by SRB assay; assay type: functional, cell-based; conditions: MDA-MB-435, 48 h
[1] = Inhibition of tubulin polymerization in rat A10 cells after 18 hrs by indirect immunofluorescence technique; assay type: cell-based
How it was run: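 A-10 cells were exposed to a range of concentrations for 18 hr, fixed, and stained with a β-tubulin antibody for microtubules and with DAPI for DNA. Percent microtubule loss was scored visually at each concentration, averaged over 3 independent experiments, and plotted against concentration to calculate EC50.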

Row | SMILES | IC50 (MDA-MB-435; read-out: IC50) [µM] | IC50 (MDA-MB-435; read-out: Log IC50 (converted)) [µM] | EC50 [1] [µM]
1 | CCOC(=O)c1[nH]c(Br)c(-c2cccc(OC)c2)c1Br | 0.278 | 0.282 | 2.4
2 | COC(=O)c1c(-c2ccc(OC)c(OC)c2)c(-c2ccc(OC)c(OC)c2)cn1CCc1ccc(OC)c(OC)c1 | 10 | 10 | > 50
3 | CCOC(=O)c1cc(-c2ccc(OC)cc2)c(C(=O)c2ccc(OC)cc2)[nH]1 | 2.6 | 2.63 | > 50
4 | CCOC(=O)c1[nH]c(C(=O)c2ccc(OC)cc2)c(-c2ccc(OC)cc2)c1Br | 1.9 | 1.91 | > 50
5 | CCOC(=O)c1c[nH]c(C(=O)c2ccc(OC)cc2)c1-c1ccc(OC)cc1 | 10 | 10 | > 50
6 | CCOC(=O)c1[nH]c(Br)c(-c2ccc(Cl)cc2)c1Br | 0.919 | 0.912 | > 50
7 | CCOC(=O)c1[nH]c(Br)c(-c2ccc(OC)cc2)c1Br | 0.361 | 0.363 | 5.1
8 | CCOC(=O)c1[nH]c(Br)c(-c2ccc3ccccc3c2)c1Br | 1.4 | 1.41 | 7.5
9 | CCOC(=O)c1[nH]c(Br)c(-c2ccc(Br)cc2)c1Br | 0.312 | 0.309 | > 50
10 | CCOC(=O)c1[nH]c(C(=O)c2ccc(OC)cc2)c(-c2ccc(OC)cc2)c1-c1ccc(OC)cc1 | 4.2 | 4.27 | > 50
11 | CCOC(=O)c1[nH]c(Br)c(-c2ccccc2)c1Br | 10 | 10 | > 50
12 | COc1ccc(C(=O)c2[nH]c(C(=O)c3ccc(OC)cc3)c(-c3ccc(OC)cc3)c2-c2ccc(OC)cc2)cc1 | > 20 | 200 | > 50
13 | CCOC(=O)c1[nH]c(Br)c(-c2ccc(C)cc2)c1Br | 2.2 | 2 | > 50
14 | CCOC(=O)c1cc(-c2ccc(OC)cc2)c(Cl)[nH]1 | 5 | 5.01 | > 50
15 | CCOC(=O)c1[nH]c(Br)c(-c2ccc(OC)c(OC)c2)c1Br | – | 0.0182 | –
16 | COc1cc2c(c(OC)c1OC)-c1ccc(OC)c(=O)cc1C(NC(=O)CS)CC2 (centres undefined) | 2 | 2 | –
17 | CCOC(=O)c1[nH]c(Br)c(-c2cc(OC)c(OC)c(OC)c2)c1Br | 13 | 12.9 | > 50
18 | CCOC(=O)c1[nH]c(Br)c(-c2cc(OC)c(OC)cc2Br)c1Br | 1.1 | 1.12 | 7.1
19 | CCOC(=O)c1[nH]cc(-c2ccc(OC)cc2)c1-c1ccc(OC)cc1 | > 10 | 100 | > 50
